Assay results reported in ChEMBL document CHEMBL1122735, “Synthesis and activity of novel nitropyrazines for use as hypoxic cell radiosensitizers” (J Med Chem, 1984).

Key:
[1] = Compound was evaluated for the chronic aerobic cytotoxicity in chinese hamster lung fibroblast like cells after 7 days exposure in air at 37 degree Centigrade; assay type: cell-based, Cricetulus griseus; settings: 168 h
In short: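 V79 379A Chinese hamster lung fibroblast-like cells kept in Eagle's MEM with fcs. Cells plated in Petri dishes and held with a range of sensitizer concentrations for 7 days at 37 °C in air plus 5% CO2, then colonies scored. The concentration reducing colony number to 50% was estimated.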

[2] = Partition coefficient which was measured in octanol-buffer system at pH 7, 22 degree Centigrade; assay type: physicochemical; settings: octanol/water
In short: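 Partition coefficient taken as C(octanol)/C(pH 7 buffer) at 22 °C.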

[3] = Sensitizer enhancement ratio was reported at 10E-3 mol/dmE-3 concentration.
In short: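 Asynchronous log-phase V79 379A cells, attached to glass dishes, irradiated at room temperature with 250 kVp X-rays (0.5 mm Cu + 0.8 mm Al filter, 3.26 gray min-1) in the presence of sensitizer, triplicate dishes per point; colonies scored. ER = dose for 10^-2 survival without sensitizer divided by dose with sensitizer, or ratio of final linear survival-curve slopes.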

[4] = Compound was evaluated for the acute cytotoxicity chinese hamster lung fibroblast like cells after 2 hr exposure in nitrogen at 22 degree Centigrade; assay type: cell-based, Cricetulus griseus
In short: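 V79 379A Chinese hamster lung fibroblast-like cells, taken from log-phase suspension culture, allowed to attach to glass dishes in Eagle's MEM + 10% fcs at 37 °C for 2-3 h. Exposed to a range of sensitizer concentrations for 2 h at room temperature (22 °C) under N2 + 5% CO2. Sensitizer then replaced with fresh medium, followed by 7 days at 37 °C in air + 5% CO2 and colony scoring. Value is the concentration giving 75% colony-forming survival.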

SMILES	Cytotoxicity [1] [µM]	Partition coefficient [2]	Ratio [3]	Acute toxicity [4] [mM]
Nc1nc(NCC(O)CO)c(Cl)nc1[N+](=O)[O-] (stereo not given)	580	0.6	1.25	> 4
O=[N+]([O-])c1nccnc1NCC(O)CO (stereo not given)	27	0.32	1.71	0.7
O=[N+]([O-])c1cnc(NC(CO)C(O)CO)cn1 (stereo not given)	650	0.13	1.1	> 5
CC(=O)Nc1nc(NC(CO)C(O)CO)c(Cl)nc1[N+](=O)[O-] (stereo not given)	400	0.22	1.35	> 3.3
CC(=O)Nc1nc(NCC(O)CO)c(Cl)nc1[N+](=O)[O-] (stereo not given)	96	1.01	1.3	4
CC(=O)Nc1nc(N2CCN(C)CC2)c(Cl)nc1[N+](=O)[O-]	25	3.18	1.5	0.16
COC(=O)c1nc(NCC(O)CO)cnc1[N+](=O)[O-] (stereo not given)	> 500	0.79	1.3	> 5
COCC(O)Cn1ccnc1[N+](=O)[O-] (stereo not given) [MISONIDAZOLE]	1300	0.48		30
Nc1nc(NCCO)c(Cl)nc1[N+](=O)[O-]	260	1.32	1.22	> 3
